In brackets after ≈: the same amount, converted by molar mass. Activity calls are given as the source filed them. The calls are words filed in the database; no cut-off is given here.
Tested on: not listed separately
Assay: AUC (0 to 8 hrs) in Sprague-Dawley rat at 0.1 mg/kg, iv measured up to 8 hrs by LC-MS/MS analysis
Format: ADME, organism-based
Parameters: route intravenous, dose 0.1 mg/kg, time <=8
Conditions: in vivo

Row | Compound | AUC(0-t) [ng·h/mL]
1 | O=C(O)c1ccc2nc(-c3cc(Cl)cc(Cl)c3)oc2c1 | 1710

Tested on: not listed separately
Assay: Aqueous solubility of the compound in pH 6.8 JP2 fluid measured after 4 hrs by HPLC-UV analysis
Format: physicochemical
Conditions: not given
Outline: (§1)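 Test compound diluted from 10 mM DMSO stock 2:165 into JP 1st fluid (pH 1.2) or JP 2nd fluid (pH 6.8); mixed 4 h at 37 °C with rotation at 1000 rpm, then filtered through 0.45 μm PVDF by centrifugation. At least two technical replicates.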

Row | Compound | solubility at 4 h [µM]
2 | Cc1cc(C(=O)O)cc2c(=O)c3ccccc3oc12 | > 100
3 | O=C(O)c1ccc2nc(-c3cc(Cl)cc(Cl)c3)oc2c1 | > 100

Tested on: not listed separately
Assay: Total clearance in Sprague-Dawley rat at 1 mg/kg, iv measured up to 8 hrs by LC-MS/MS analysis
Format: ADME, organism-based
Conditions: in vivo
Outline: (§2)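 Male Sprague Dawley rats (7 weeks old, n = 2) given compound in 10% DMSO/0.1 M phosphate pH 8.5, i.v. or p.o. Caudal-vein blood at 5 min (i.v.), 15, 30 min, 1, 2, 4, 8 h; plasma precipitated with acetonitrile/IS, LC-MS/MS. Non-compartmental analysis; bioavailability = AUC∞(p.o.)/AUC∞(i.v.).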

Row | Compound | clearance [mL/min/kg]
4 | Cc1cc(C(=O)O)cc2c(=O)c3ccccc3oc12 | 2.22

Tested on: not listed separately
Assay: Elimination half life in Sprague-Dawley rat at 0.1 mg/kg, iv measured up to 8 hrs by LC-MS/MS analysis
Format: ADME, organism-based
Conditions: in vivo, read-out: beta t1/2 (converted)
Outline: as §2

Row | Compound | half-life [h]
5 | O=C(O)c1ccc2nc(-c3cc(Cl)cc(Cl)c3)oc2c1 | 12

Tested on: not listed separately
Assay: Elimination half life in Sprague-Dawley rat at 1 mg/kg, iv measured up to 8 hrs by LC-MS/MS analysis
Format: ADME, organism-based
Conditions: in vivo, read-out: beta t1/2 (converted)
Outline: as §2

Row | Compound | half-life [h]
6 | Cc1cc(C(=O)O)cc2c(=O)c3ccccc3oc12 | 2.4

Tested on: not listed separately
Assay: Metabolic stability in Sprague-Dawley rat liver microsomes assessed as residual rate at 1 uM preincubated for 5 mins followed by NADPH addition and measured after 30 mins by LC-MS/MS analysis
Format: ADME, Microsome
Conditions: time 35 min, read-out: Stabilty
Outline: (§3)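 Rat liver microsomes 0.2 mg/mL with 1 μM compound, 1 mM EDTA, 0.1 M phosphate pH 7.4; 5 min preincubation, then 1 mM NADPH (final) added, 30 min at 37 °C, 60 rpm. Quenched in cold acetonitrile/internal standard, supernatant by LC-MS/MS against time zero. CLint scaled with 44.8 mg protein/g liver, 40.0 g liver/kg. At least two technical replicates.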

Row | Compound | remaining at 0.5 h, 1 µM [%]
7 | Cc1cc(C(=O)O)cc2c(=O)c3ccccc3oc12 | 88
8 | O=C(O)c1ccc2nc(-c3cc(Cl)cc(Cl)c3)oc2c1 | 88

Target: Transthyretin (Homo sapiens) (UniProt P02766)
Assay: Binding affinity to TTR V30M mutant (unknown origin) expressed in Escherichia coli by isothermal titration calorimetry
Conditions: not given

Row | Compound | Activity
9 | Cc1cc(C(=O)O)cc2c(=O)c3ccccc3oc12 | Active
10 | O=C(O)c1ccc2nc(-c3cc(Cl)cc(Cl)c3)oc2c1 | Active

Tested on: not listed separately
Assay: Protein binding in Sprague-Dawley rat plasma assessed as unbound fraction at 1 uM measured after 4 hrs by equilibrium dialysis assay
Format: ADME, cell-free
Conditions: not given
Outline: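 Rat plasma spiked at 1 μM, equilibrium dialysis (8K MWCO) against 0.1 M phosphate pH 7.4 for 4 h at 37 °C, 1000 rpm. Unbound fraction = buffer/plasma concentration ratio. At least two technical replicates.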

Row | Compound | fraction unbound at 4 h, 1 µM
11 | Cc1cc(C(=O)O)cc2c(=O)c3ccccc3oc12 | 0.0073
12 | O=C(O)c1ccc2nc(-c3cc(Cl)cc(Cl)c3)oc2c1 | 0.0051

Tested on: not listed separately
Assay: AUC infinity in Sprague-Dawley rat at 1 mg/kg, iv measured up to 8 hrs by LC-MS/MS analysis
Format: ADME, organism-based
Parameters: route intravenous, dose 1 mg/kg, time <=8
Conditions: in vivo

Row | Compound | AUC(0-inf) [ng·h/mL]
13 | Cc1cc(C(=O)O)cc2c(=O)c3ccccc3oc12 | 7520

Tested on: not listed separately
Assay: Volume of distribution at steady state in Sprague-Dawley rat at 0.1 mg/kg, iv measured up to 8 hrs by LC-MS/MS analysis
Format: ADME, organism-based
Conditions: in vivo, read-out: Vdss
Outline: as §2

Row | Compound | Vd [L/kg]
14 | O=C(O)c1ccc2nc(-c3cc(Cl)cc(Cl)c3)oc2c1 | 0.375

Tested on: not listed separately
Assay: Total clearance in Sprague-Dawley rat at 0.1 mg/kg, iv measured up to 8 hrs by LC-MS/MS analysis
Format: ADME, organism-based
Conditions: in vivo
Outline: as §2

Row | Compound | clearance [mL/min/kg]
15 | O=C(O)c1ccc2nc(-c3cc(Cl)cc(Cl)c3)oc2c1 | 0.383

Tested on: not listed separately
Assay: Volume of distribution at steady state in Sprague-Dawley rat at 1 mg/kg, iv measured up to 8 hrs by LC-MS/MS analysis
Format: ADME, organism-based
Conditions: in vivo, read-out: Vdss
Outline: as §2

Row | Compound | Vd [L/kg]
16 | Cc1cc(C(=O)O)cc2c(=O)c3ccccc3oc12 | 0.148

Tested on: not listed separately
Assay: Metabolic stability in Sprague-Dawley rat liver microsomes assessed as residual rate at 1 uM measured after 30 mins by LC-MS/MS analysis
Format: ADME, Microsome
Conditions: read-out: Stabilty

Row | Compound | remaining at 0.5 h, 1 µM [%]
17 | Cc1cc(C(=O)O)cc2c(=O)c3ccccc3oc12 | 88
18 | O=C(O)c1ccc2nc(-c3cc(Cl)cc(Cl)c3)oc2c1 | 88

Tested on: not listed separately
Assay: Tmax in Sprague-Dawley rat at 1 mg/kg, po measured up to 8 hrs by LC-MS/MS analysis
Format: ADME, organism-based
Conditions: in vivo
Outline: as §2

Row | Compound | Tmax [h]
19 | Cc1cc(C(=O)O)cc2c(=O)c3ccccc3oc12 | 0.25

Tested on: not listed separately
Assay: Cmax in Sprague-Dawley rat at 0.1 mg/kg, po measured up to 8 hrs by LC-MS/MS analysis
Format: ADME, organism-based
Parameters: route oral, dose 0.1 mg/kg, time <=8
Conditions: in vivo
Outline: as §2

Row | Compound | Cmax [ng/mL]
20 | O=C(O)c1ccc2nc(-c3cc(Cl)cc(Cl)c3)oc2c1 | 163

Tested on: not listed separately
Assay: Cmax in Sprague-Dawley rat at 0.1 mg/kg, iv measured up to 8 hrs by LC-MS/MS analysis
Format: ADME, organism-based
Parameters: route intravenous, dose 0.1 mg/kg, time <=8
Conditions: in vivo
Outline: as §2

Row | Compound | Cmax [ng/mL]
21 | O=C(O)c1ccc2nc(-c3cc(Cl)cc(Cl)c3)oc2c1 | 537

Tested on: not listed separately
Assay: Tmax in Sprague-Dawley rat at 0.1 mg/kg, po measured up to 8 hrs by LC-MS/MS analysis
Format: ADME, organism-based
Conditions: in vivo
Outline: as §2

Row | Compound | Tmax [h]
22 | O=C(O)c1ccc2nc(-c3cc(Cl)cc(Cl)c3)oc2c1 | 8

Tested on: not listed separately
Assay: AUC infinity in Sprague-Dawley rat at 1 mg/kg, po measured up to 8 hrs by LC-MS/MS analysis
Format: ADME, organism-based
Parameters: route oral, dose 1 mg/kg, time <=8
Conditions: in vivo

Row | Compound | AUC(0-inf) [ng·h/mL]
23 | Cc1cc(C(=O)O)cc2c(=O)c3ccccc3oc12 | 2620

Tested on: not listed separately
Assay: AUC (0 to 8 hrs) in Sprague-Dawley rat at 0.1 mg/kg, po measured up to 8 hrs by LC-MS/MS analysis
Format: ADME, organism-based
Parameters: route oral, dose 0.1 mg/kg, time <=8
Conditions: in vivo

Row | Compound | AUC(0-t) [ng·h/mL]
24 | O=C(O)c1ccc2nc(-c3cc(Cl)cc(Cl)c3)oc2c1 | 956

Tested on: not listed separately
Assay: Permeability of the compound at 10 uM measured after 4 hrs by PAMPA based LC-MS analysis
Format: ADME
Conditions: read-out: permeability
Outline: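 PAMPA on pre-coated plates: donor 10 μM compound in 5% DMSO/0.1 M phosphate pH 6.4, acceptor 5% DMSO/0.1 M phosphate pH 7.4; 4 h at 37 °C without agitation. Donor, acceptor and initial donor solutions quantified by LC-MS/MS; recovery above 90%. Antipyrine, metoprolol, sulfasalazine as references. At least two technical replicates.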

Row | Compound | Papp at 4 h, 10 µM [×10⁻⁶ cm/s]
25 | Cc1cc(C(=O)O)cc2c(=O)c3ccccc3oc12 | 18
26 | O=C(O)c1ccc2nc(-c3cc(Cl)cc(Cl)c3)oc2c1 | > 50

Tested on: not listed separately
Assay: Bioavailability in Sprague-Dawley rat at 0.1 mg/kg, iv measured up to 8 hrs by LC-MS/MS analysis
Format: ADME, organism-based
Conditions: in vivo
Outline: as §2

Row | Compound | bioavailability [%]
27 | O=C(O)c1ccc2nc(-c3cc(Cl)cc(Cl)c3)oc2c1 | 55.8

Tested on: not listed separately
Assay: Bioavailability in Sprague-Dawley rat at 1 mg/kg, iv measured up to 8 hrs by LC-MS/MS analysis
Format: ADME, organism-based
Conditions: in vivo
Outline: as §2

Row | Compound | bioavailability [%]
28 | Cc1cc(C(=O)O)cc2c(=O)c3ccccc3oc12 | 34.9

Tested on: not listed separately
Assay: Elimination half life in Sprague-Dawley rat at 1 mg/kg, po measured up to 8 hrs by LC-MS/MS analysis
Format: ADME, organism-based
Conditions: in vivo, read-out: beta t1/2 (converted)
Outline: as §2

Row | Compound | half-life [h]
29 | Cc1cc(C(=O)O)cc2c(=O)c3ccccc3oc12 | 4.4

Tested on: not listed separately
Assay: AUC infinity in Sprague-Dawley rat at 0.1 mg/kg, iv measured up to 8 hrs by LC-MS/MS analysis
Format: ADME, organism-based
Parameters: route intravenous, dose 0.1 mg/kg, time <=8
Conditions: in vivo

Row | Compound | AUC(0-inf) [ng·h/mL]
30 | O=C(O)c1ccc2nc(-c3cc(Cl)cc(Cl)c3)oc2c1 | 4330

Tested on: not listed separately
Assay: Intrinsic clearance in Sprague-Dawley rat liver microsomes at 1 uM preincubated for 5 mins followed by NADPH addition and measured after 30 mins by LC-MS/MS analysis
Format: ADME, Microsome
Conditions: time 35 min, read-out: CLH
Outline: as §3

Row | Compound | CLint scaled at 1 µM [mL/min/kg]
31 | Cc1cc(C(=O)O)cc2c(=O)c3ccccc3oc12 | 35.7
32 | O=C(O)c1ccc2nc(-c3cc(Cl)cc(Cl)c3)oc2c1 | 38.7

Target: Transthyretin (Homo sapiens, UniProt P02766, V50M)
Assay: Inhibition of acid-mediated aggregation of TTR V30M mutant (unknown origin) expressed in Escherichia coli pretreated for 30 mins at pH 7 followed by protein dilution in acetate buffer and further incubated for 96 hrs at pH 4.6 by thioflavin-T fluorescence assay
Conditions: not given

Row | Compound | IC50 [µM]
33 | Cc1cc(C(=O)O)cc2c(=O)c3ccccc3oc12 | 6.5

Tested on: not listed separately
Assay: Cmax in Sprague-Dawley rat at 1 mg/kg, iv measured up to 8 hrs by LC-MS/MS analysis
Format: ADME, organism-based
Parameters: route intravenous, dose 1 mg/kg, time <=8
Conditions: in vivo
Outline: as §2

Row | Compound | Cmax [ng/mL]
34 | Cc1cc(C(=O)O)cc2c(=O)c3ccccc3oc12 | 19200

Tested on: not listed separately
Assay: Aqueous solubility of the compound in pH 1.2 JP1 fluid measured after 4 hrs ny HPLC-UV analysis
Format: physicochemical
Conditions: not given
Outline: as §1

Row | Compound | solubility at 4 h [µM]
35 | Cc1cc(C(=O)O)cc2c(=O)c3ccccc3oc12 | 2 (≈ 0.508 µg/mL)
36 | O=C(O)c1ccc2nc(-c3cc(Cl)cc(Cl)c3)oc2c1 | 0.088 (≈ 0.0271 µg/mL)

Tested on: not listed separately
Assay: Cmax in Sprague-Dawley rat at 1 mg/kg, po measured up to 8 hrs by LC-MS/MS analysis
Format: ADME, organism-based
Parameters: route oral, dose 1 mg/kg, time <=8
Conditions: in vivo
Outline: as §2

Row | Compound | Cmax [ng/mL]
37 | Cc1cc(C(=O)O)cc2c(=O)c3ccccc3oc12 | 476

From ChEMBL document CHEMBL4811317, “Inhibitory activities of anthraquinone and xanthone derivatives against transthyretin amyloidogenesis” (Bioorg Med Chem, 2021)
